# Sampled rows, rich in hits. Any-hit rate of the full collection: about 4.3%.
# TAAR1 antagonist – human TAAR1 antagonism; CHO RD-HGA16 TAAR1, Fluo-8 calcium fluorescence, antagonist; inhibition, % at 3 µM; actives 1.5% (n = 360,000); AID 624466;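 active means inhibition above a per-plate cutoff, the mean inhibition of test compounds on that plate plus 3 SD, cut at about 49% in these data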;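 further: 0% = DMSO plus EC80 beta-PEA response and 100% = DMSO alone without agonist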
# Target sequence (Q96RJ0 whole entry, looked up): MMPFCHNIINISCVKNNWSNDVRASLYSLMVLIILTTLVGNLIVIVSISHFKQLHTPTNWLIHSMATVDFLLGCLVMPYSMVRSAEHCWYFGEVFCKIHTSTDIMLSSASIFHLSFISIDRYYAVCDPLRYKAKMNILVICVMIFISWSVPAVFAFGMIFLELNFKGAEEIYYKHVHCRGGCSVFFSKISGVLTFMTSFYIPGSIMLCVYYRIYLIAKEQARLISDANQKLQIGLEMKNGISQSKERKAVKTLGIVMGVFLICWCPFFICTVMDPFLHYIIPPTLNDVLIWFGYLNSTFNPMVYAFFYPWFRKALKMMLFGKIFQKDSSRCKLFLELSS
#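 Material: CHO RD-HGA16 cells bearing hTAAR1; compound dosing: one-point dosing, 3 µM nominal final; schedule: dye loading 75 min at 37 °C, then 30 min room temperature; measured by: calcium fluorescence with Fluo-8; control set: vehicle and agonist controls; replication: n of 1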
# HTR2A ag – activates the mouse 5-HT2A serotonin receptor; P35363; CHO-K1 mHTR2A beta-arrestin complementation, luminescence; percent of 30 µM serotonin response; activation, % at 7.6 µM; actives 0.66% (n = 360,000);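 active means activation above a run cutoff, the mean activation of all tested compounds plus 3 SD, cut at about 14% in these data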;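 further: 0% = plate median of compound wells and 100% = 30 µM serotonin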
# B2AR ag – human beta-2 adrenergic receptor agonism by FAP; P07550; Am2.2-beta2AR cells, FAP receptor internalization, flow cytometry; response, % (no concentration beside the values); actives 0.43% (n = 340,000); AID 504454;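 active means response above a set limit, near 3 SD of response in nonfluorescent compounds, cut at about 42% in these data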
# Target sequence (P07550 whole entry, looked up): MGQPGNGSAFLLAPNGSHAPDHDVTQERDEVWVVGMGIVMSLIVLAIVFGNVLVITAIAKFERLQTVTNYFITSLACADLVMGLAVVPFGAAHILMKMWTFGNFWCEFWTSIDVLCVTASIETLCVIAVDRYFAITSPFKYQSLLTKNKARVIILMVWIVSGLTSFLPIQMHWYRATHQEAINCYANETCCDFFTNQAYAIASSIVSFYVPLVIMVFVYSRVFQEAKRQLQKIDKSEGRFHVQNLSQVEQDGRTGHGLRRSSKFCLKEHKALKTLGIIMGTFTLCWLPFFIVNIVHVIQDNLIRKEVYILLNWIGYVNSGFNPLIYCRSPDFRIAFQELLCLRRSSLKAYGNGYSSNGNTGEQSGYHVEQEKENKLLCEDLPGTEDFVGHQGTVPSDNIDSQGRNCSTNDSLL
# MC4R barr agon – activates human MC4R beta-arrestin recruitment; P32245; U2OS MC4R beta-arrestin complementation, luminescence; percent of melanotan II response, DMSO zero; activation, % at 8.9 µM; actives 0.98% (n = 360,000); AID 540308;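 active means activation above a per-plate cutoff, the mean activation of sample wells on that plate plus 3 SD, cut at about 8% in these data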
# MC4R antagonist – antagonists of human melanocortin 4 receptor (MC4R). inhibition, % at 6.5 µM. P32245. MC4R-expressing cells, MTII-stimulated cAMP, LANCE TR-FRET. actives 0.48% (n = 360,000);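 active means inhibition above its plate's cutoff, the mean of tested wells on that plate plus 3 SD, cut at about 29% in these data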;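 further: 0% = Melanotan II alone and 100% = Melanotan II plus saturating MCL0020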
#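 system = U2OS cells with stable human MC4R expression | also added = Melanotan II challenge after compound preincubation | dosing = one concentration, 6.5 µM nominal | incubation = compound 30 min, challenge 1 h, detection 1 h | measured by = TR-FRET with Eu-cAMP and labeled anti-cAMP, 671 nm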
# TAAR1 ag – agonists of human TAAR1; Q96RJ0; actives 0.99% (n = 360,000); activation, % at 3 µM; CHO RD-HGA16 TAAR1, Fluo-8 calcium fluorescence; vehicle wells 0%, saturating PEA agonist 100%;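 active means activation above the mean activation of all test compounds in the run plus 3 SD, cut at about 38% in these data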
#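 System: CHO RD-HGA16 cells carrying human TAAR1 plus Gα16; Incubation: 17-24 h seeding, 75 min 37 °C dye, 30 min RT; Measured by: Fluo-8 fluorescence, 5 s baseline then 140 s kinetic read; Control set: DMSO and PEA EC100; Replication: single well for each compound.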
# cAMP nonselect – counter-screen for MC4R antagonists: nonselective cAMP signaling inhibitors | AID 602193 | actives 26% (n = 1,600) | parental U2OS, forskolin cAMP, LANCE TR-FRET | inhibition, % at 6.5 µM | shares compounds with MC4R antagonist;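 active means mean inhibition over triplicates above the low-control well mean plus 3 SD, set per campaign, cut at about 13% in these data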;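 further: signal is single emission at 671 nm which falls as cellular cAMP rises; 0% = forskolin-stimulated wells and 100% = buffer without forskolin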
# MC4R antag conf – human MC4R cAMP antagonism confirmation. shares compounds with MC4R antagonist. MC4R-expressing cells, MTII-stimulated cAMP, TR-FRET. inhibition, % at 6.5 µM. actives 27% (n = 1,600). AID 602195; in the data active means inhibition above about 29%;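 further: 0% = agonist stimulated wells alone and 100% = agonist stimulated wells plus saturating reference antagonist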
# MC4R barr ag – human MC4R beta-arrestin agonism confirmation; shares compounds with MC4R barr agon; U2OS MC4R beta-arrestin recruitment, luminescence; scaled DMSO 0%, Melanotan II 100%; activation, % at 8.9 µM; actives 31% (n = 2,400); AID 602192;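 active means mean activation across replicates above the hit cutoff set in the earlier primary screen, cut at about 8% in these data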
# MOR-DOR barr ag – counter-screen for MC4R agonists: agonists of mu-delta opioid heterodimer | activation, % at 9.2 µM | U2OS PathHunter beta-arrestin, beta-gal luminescence; percent of deltorphin B response, DMSO zero | shares compounds with MC4R barr agon | actives 5.8% (n = 2,400);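 active means mean activation across replicates exceeds the hit threshold derived in the earlier primary screen, cut at about 18% in these data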;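 further: 100% = deltorphin B at 0.9 µM final and 0% = DMSO alone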
# TAAR1 ag conf – confirmation of human TAAR1 agonists; shares compounds with TAAR1 ag; CHO RD-HGA16 TAAR1, Fluo-8 calcium fluorescence; scaled: DMSO 0%, maximal phenethylamine 100%; activation, % at 3 µM; actives 82% (n = 2,400);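 active means activation above a cutoff set at the run's mean compound activation plus 3 SD, cut at about 39% in these data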
# Ga16 nonsel ag – counter-screen for TAAR1 agonists: nonselective agonists in parental cells; CHO-Ga16 parental, Fluo-8 calcium fluorescence; normalized to maximal ATP response, DMSO zero; AID 651787; activation, % at 3 µM; actives 50% (n = 2,400); shares compounds with TAAR1 ag;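 active means activation above the run cutoff, the mean activation over all tested wells plus 3 SD, cut at about 12% in these data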;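 further: 0% = DMSO wells and 100% = maximal ATP response on the peak over basal ratio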
# TAAR1 desensitize – TAAR1 response desensitization, agonist counter-screen; shares compounds with TAAR1 ag; CHO RD-HGA16 hTAAR1, Fluo-8 calcium, beta-PEA response inhibition; inhibition, % at 3 µM; actives 46% (n = 2,400);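 active means inhibition above the run cutoff, the mean inhibition of all test compounds plus 3 SD, cut at about 49% in these data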;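 further: beta-PEA stimulus applied at its EC80; loss of beta-PEA calcium signal after compound pretreatment read as receptor desensitization; 0% = DMSO with beta-PEA at EC80 and 100% = DMSO alone without agonist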
# Ga16 antag count – counter-screen for TAAR1 agonists: nonselective Ga16 antagonists. inhibition, % at 3 µM. actives 39% (n = 2,400). AID 651952. shares compounds with TAAR1 ag. CHO-Ga16 ATP-induced calcium, Fluo-8 fluorescence;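 active means inhibition above the plate's mean compound inhibition plus 3 SD, computed per plate, cut at about 22% in these data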;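 further: 0% = EC80 ATP with DMSO and 100% = DMSO wells without ATP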
# The depositor's hits bear a star; x = no result shown.
SMILES,TAAR1 antagonist,HTR2A ag,B2AR ag,MC4R barr agon,MC4R antagonist,TAAR1 ag,cAMP nonselect,MC4R antag conf,MC4R barr ag,MOR-DOR barr ag,TAAR1 ag conf,Ga16 nonsel ag,TAAR1 desensitize,Ga16 antag count
CCCCCCCCCC[N+](C)(C)CC/C=C1/c2ccccc2Sc2ccc(Cl)cc21,x,-6,2,17*,41*,x,9,40*,18*,26*,x,x,x,x
CNC(=O)c1ccc(-c2ccc(OC)cc2)s1,-17,6,-5,0,8,4,x,x,x,x,x,x,x,x
CCOC(=O)c1c(C)[nH]c(C)c1S(=O)(=O)N(C)CC(=O)N1CCN(c2ccc(OC)cc2)CC1,-12,-1,-5,-4,3,-1,x,x,x,x,x,x,x,x
CC1(C)CC(=O)C(C(C2=C(O)CC(C)(C)CC2=O)c2ccc(Br)s2)C(=O)C1 (centres undefined),19,-5,22,1,39*,51*,12,12,x,x,22,34*,42,27*
CCc1nnc(NS(=O)(=O)c2ccc(NC(=S)NC(=O)/C=C/c3ccc(C(C)C)cc3)cc2)s1,x,1,8,24*,29*,x,-2,-6,1,1,x,x,x,x
CSc1ccc(-c2ccc3c(c2)c(Sc2ccccc2)c(-c2ccccc2)n3C)cc1,2,4,x,x,x,4,x,x,x,x,x,x,x,x
CC1(C)CC[C@]2(C(=O)O)CC[C@]3(C)C(=CC[C@@H]4[C@@]5(C)CC[C@H](O[C@@H]6O[C@H](C(=O)O)[C@@H](O)[C@H](O[C@@H]7OC[C@H](O)[C@H](O)[C@H]7O)[C@H]6O)C(C)(C)[C@@H]5CC[C@]43C)[C@@H]2C1,109*,13,40,-2,111*,109*,36*,22,x,x,84*,66*,104*,95*
COc1ccc(NC(=O)CN2C(=O)C(C)SC(C)C2=O)cc1 (centres undefined),-5,-1,1,-3,31*,-2,3,1,x,x,x,x,x,x
COc1ccc(C(=O)CCN2CCC(C)CC2)cc1,-23,4,3,-2,31*,4,9,17,x,x,x,x,x,x
N#Cc1c([N+](=O)[O-])cc([N+](=O)[O-])cc1S(=O)(=O)Cc1ccccc1,45,-6,94*,-6,88*,48*,34*,-5,x,x,9,9,42,45*
COCCN(C(=O)COC(=O)CCC(=O)c1ccc(Cl)cc1)c1c(N)n(Cc2ccccc2)c(=O)[nH]c1=O,-20,4,10,-2,4,1,x,x,x,x,x,x,x,x
CC1(C)c2[nH]c3ccccc3c2C[C@H]2C(=O)N(Cc3ccccc3F)C(=O)N21,14,3,12,0,-1,13,x,x,x,x,x,x,x,x
COc1ccc(S(=O)(=O)NNC(=O)c2cccs2)cc1,-7,0,4,0,33*,7,1,-5,x,x,x,x,x,x
Cc1ccc(-c2cc(-c3ccccc3)nc(N/N=C/c3cccnc3)n2)cc1,36,-1,0,1,-7,7,x,x,x,x,x,x,x,x
O=C1C(Cl)=C(NCCc2ccccc2)C(=O)c2ccccc21,67*,-3,17,-4,42*,79*,10,-18,x,x,107*,14*,96*,28*
Cc1nnc(-c2cccc(Br)c2)c2cn(-c3cccc(Br)c3)nc12,33,1,-5,13*,33*,4,5,29*,6,5,x,x,x,x
COc1ccc(N(C(=O)CCl)C(C(=O)NCCc2ccccc2)c2cccs2)cc1Cl (centres undefined),28,2,40,21*,34*,40*,-28,37*,x,x,33,-1,18,20
Cc1ccc(/C=C/C(=O)Nc2cc(C)on2)cc1,15,-3,0,19*,5,0,x,x,2,6,x,x,x,x
Cc1ccc(NC(=S)NCc2ccc3c(c2)OCO3)cc1,-10,-1,0,0,3,6,x,x,x,x,x,x,x,x
O=C(COC(=O)c1ccc(Cl)c([N+](=O)[O-])c1)Nc1ccccc1OC(F)F,33,1,1,-2,34*,3,21*,47*,x,x,x,x,x,x
O=c1[nH]cc(NCCc2ccccc2)c(=O)[nH]1,x,4,3,0,11,x,x,x,x,x,x,0,x,16
Cc1ccccc1N1CCN(C2CCCN(C(=O)c3ccccn3)C2)CC1 (centres undefined),-22,-4,3,-4,11,2,x,x,x,x,x,x,x,x
O=C(NCCc1cccnc1)C1CCC(=O)N(Cc2ccc(Cl)cc2)C1 (centres undefined),-18,7,-2,2,11,1,x,x,x,x,x,x,x,x
Cc1ccc(S(=O)(=O)NCC(=O)OCC(=O)NCc2ccc(F)cc2)cc1,-17,-1,0,-2,34*,3,18*,18,x,x,x,x,x,x
COc1ccc(-c2cc(C(=O)N3CCc4ccccc4C3)no2)cc1OC,1,3,1,-2,9,14,x,x,x,x,x,x,x,x
NC(CCc1ccccc1)c1csc(Nc2ccc(C(F)(F)F)cn2)n1 (centres undefined),21,0,x,17*,-7,56*,x,x,3,11,40*,25*,40,36*

# Screening results: PubChem, several laboratories
